Assay type in all cases: functional
Test [1] relates to Staphylococcus aureus. Put plainly: Antibacterial activity against constitutive macrolide, licosamide and streptogramin-resistant Staphylococcus aureus PK2 by broth microdilution technique. In outline: (§1)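 MICs were determined by CLSI broth microdilution, with double dilutions of compound. Staphylococci were grown on Mueller–Hinton agar before testing. Results are given in µg/mL.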

Another test concerns Moraxella catarrhalis. Put plainly: Antibacterial activity against Moraxella catarrhalis ATCC 23246 by broth microdilution technique. In outline:
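MIC by broth microdilution per CLSI guidelines with doubling dilutions of compounds. Before testing, organisms were grown on Columbia agar with 5% sheep blood. Values reported in µg/mL.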

The subject of test [2] is Streptococcus pneumoniae. The test is described as follows: Antibacterial activity against erythromycin-sensitive Streptococcus pneumoniae SP030 by broth microdilution technique. In outline:
(§2)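 Streptococcal MICs by CLSI broth microdilution with doubling dilutions, but with 5% horse serum in the medium in place of lysed blood. Before testing, strains were grown on Columbia agar with 5% sheep blood. Values reported in µg/mL.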

Test [3] concerns Staphylococcus aureus. The test is described as follows: Antibacterial activity against erythromycin-sensitive Staphylococcus aureus ATCC 13709 by broth microdilution technique. An outline of the steps: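 MIC by broth microdilution per CLSI guidelines with doubling dilutions of compounds. Before testing, staphylococci were grown on Mueller–Hinton agar. Values reported in µg/mL.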
A general note: Broth dilution looks for growth in wells or tubes with falling amounts of substance.

Test [4] relates to Streptococcus pyogenes. Put plainly: Antibacterial activity against efflux-mediated macrolide-resistant Streptococcus pyogenes 3 Finland by broth microdilution technique. In outline: (§3)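 MICs were determined by CLSI broth microdilution, with double dilutions of compound. In the streptococcal medium, 5% horse serum replaced lysed blood. Streptococci were grown on Columbia agar with 5% sheep blood before testing. Results are given in µg/mL.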

Test [5] relates to Staphylococcus aureus. Put plainly: Antibacterial activity against efflux-mediated macrolide-resistant Staphylococcus aureus PK1 by broth microdilution technique. In outline: as §1
Test [6] relates to Streptococcus pyogenes. The test is described as follows: Antibacterial activity against inducible macrolide, licosamide and streptogramin-resistant Streptococcus pyogenes Finland 11 by broth microdilution technique. An outline of the steps:
as §3

Test [7] relates to Streptococcus pneumoniae. Put plainly: Antibacterial activity against constitutive macrolide, licosamide and streptogramin-resistant Streptococcus pneumoniae 58 Spain by broth microdilution technique. An outline of the steps: as §3
The test system of test [8] is Staphylococcus aureus. The test is described as follows: Antibacterial activity against inducible macrolide, licosamide and streptogramin-resistant Staphylococcus aureus 90256/97 by broth microdilution technique. An outline of the steps:
as §1

The subject of test [9] is Streptococcus pyogenes. The test is described as follows: Antibacterial activity against constitutive macrolide, licosamide and streptogramin-resistant Streptococcus pyogenes 166 GR-Micro by broth microdilution technique. An outline of the steps: as §3
For test [10], the system named is Streptococcus pneumoniae. The test is described as follows: Antibacterial activity against efflux-mediated macrolide-resistant Streptococcus pneumoniae Ci137 by broth microdilution technique. In outline: as §3
The subject of test [11] is Streptococcus pyogenes. Put plainly: Antibacterial activity against erythromycin-sensitive Streptococcus pyogenes 3565 by broth microdilution technique. An outline of the steps: as §2
The subject of another test is Haemophilus influenzae. Put plainly: Antibacterial activity against Haemophilus influenzae ATCC 49247 by broth microdilution technique. An outline of the steps:
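MIC by broth microdilution per CLSI guidelines with doubling dilutions of compounds. Before testing, organisms were grown on Mueller-Hinton chocolate agar. Values reported in µg/mL.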

Test [12] concerns Streptococcus pneumoniae. The test is described as follows: Antibacterial activity against inducible macrolide-resistant, constitutive licosamide and streptogramin-resistant Streptococcus pneumoniae 134 GR-Micro by broth microdilution technique. In outline:
as §3

In ChEMBL document CHEMBL1926518, “Synthesis of macrolones with central piperazine ring in the linker and its influence on antibacterial activity” (2011) one finds MIC data, which are given here for one compound.

Converted amounts (≈) assume the structure as drawn.

For the compound `CC[C@H]1OC(=O)[C@H](C)[C@@H](O[C@H]2C[C@@](C)(OC)[C@@H](O)[C@H](C)O2)[C@H](C)[C@@H](O[C@@H]2O[C@H](C)C[C@H](N(C)C)[C@H]2O)[C@](C)(OC)C[C@@H](C)C(=O)[C@H](C)[C@@H](O)[C@]1(C)O` [CLARITHROMYCIN], the MIC against Staphylococcus aureus [1] is greater than 64 µg/mL; with Moraxella catarrhalis, no more than 0.125 µg/mL; in the test with Streptococcus pneumoniae [2] it was no more than 0.125 µg/mL; in the test on Staphylococcus aureus [3], 0.25 µg/mL (≈ 0.334 µM); against Streptococcus pyogenes [4], 4 µg/mL (≈ 5.35 µM); with Staphylococcus aureus [5], 32 µg/mL (≈ 42.8 µM). In addition, the MIC is 1 µg/mL (≈ 1.34 µM) against Streptococcus pyogenes [6]; greater than 64 µg/mL in the test with Streptococcus pneumoniae [7]; greater than 64 µg/mL against Staphylococcus aureus [8]; greater than 64 µg/mL with Streptococcus pyogenes [9]; 4 µg/mL (≈ 5.35 µM) in the test on Streptococcus pneumoniae [10]; no more than 0.125 µg/mL with Streptococcus pyogenes [11]. The MIC was 8 µg/mL (≈ 10.7 µM) against Haemophilus influenzae and greater than 64 µg/mL against Streptococcus pneumoniae [12].
